How the values were obtained:
[1] = Displacement of [125I]IMPY from beta amyloid protein plaques in Alzheimer's disease patient brain; design: species or system Homo sapiens
Method in brief: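 Competition binding to pooled gray-matter homogenates from four AD brains (approximately 100 mg wet tissue/mL in PBS pH 7.4; 20–50 μg per tube). [125I]2 at 0.04–0.06 nM; inhibitors 10^-5–10^-10 M in PBS with 0.1% BSA; final volume 1 mL. Nonspecific binding with 600 nM 2. Incubated 37 °C, 2 h; GF/B filtration, gamma counting. Ki from nonlinear regression.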

[2] = tested on: Zone of skin; assay: Biodistribution in ICR mouse skin at 5 to 10 uCi, iv after 2 hrs; format: ADME, organism-based; conditions: in vivo
Method in brief: (§1)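 Male ICR mice (22–25 g) under isoflurane anesthesia; [125I] or [18F] tracer (5–10 μCi) in 0.15 mL of 0.1% bovine serum albumin solution injected into the tail vein. Groups of n = 3 per time point, killed by cervical dislocation. Organs removed, weighed and gamma-counted against diluted aliquots of injected dose, giving % dose/organ and % ID/g. Total blood activity assumed as 7% of body weight.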

[3] = tested on: Heart; assay: Biodistribution in ICR mouse heart at 5 to 10 uCi, iv after 1 hr; format: ADME, organism-based; conditions: in vivo; method in brief: as §1
[4] = tested on: Liver; assay: Biodistribution in ICR mouse liver at 5 to 10 uCi, iv after 1 hr; format: ADME, organism-based; conditions: in vivo; method in brief: as §1
[5] = tested on: Liver; assay: Biodistribution in ICR mouse liver at 5 to 10 uCi, iv after 30 mins; format: ADME, organism-based; conditions: in vivo, 0.5 h; method in brief: as §1
[6] = tested on: Liver; assay: Biodistribution in ICR mouse liver at 5 to 10 uCi, iv after 2 hrs; format: ADME, organism-based; conditions: in vivo; method in brief: as §1
[7] = tested on: Heart; assay: Biodistribution in ICR mouse heart at 5 to 10 uCi, iv after 2 mins; format: ADME, organism-based; conditions: in vivo; method in brief: as §1
[8] = tested on: Lung; assay: Biodistribution in ICR mouse lung at 5 to 10 uCi, iv after 30 mins; format: ADME, organism-based; conditions: in vivo, 0.5 h; method in brief: as §1
[9] = tested on: Lung; assay: Biodistribution in ICR mouse lung at 5 to 10 uCi, iv after 2 mins; format: ADME, organism-based; conditions: in vivo; method in brief: as §1
[10] = tested on: Blood; assay: Biodistribution in ICR mouse blood at 5 to 10 uCi, iv after 2 hrs; format: ADME, organism-based; conditions: in vivo; method in brief: as §1
[11] = tested on: Blood; assay: Biodistribution in ICR mouse blood at 5 to 10 uCi, iv after 2 mins; format: ADME, organism-based; conditions: in vivo; method in brief: as §1
[12] = tested on: Thyroid gland; assay: Biodistribution in ICR mouse thyroid at 5 to 10 uCi, iv after 2 mins; format: ADME, organism-based; conditions: in vivo; method in brief: as §1
[13] = tested on: Kidney; assay: Biodistribution in ICR mouse kidney at 5 to 10 uCi, iv after 1 hr; format: ADME, organism-based; conditions: in vivo; method in brief: as §1
[14] = tested on: Blood; assay: Biodistribution in ICR mouse blood at 5 to 10 uCi, iv after 1 hr; format: ADME, organism-based; conditions: in vivo; method in brief: as §1
[15] = tested on: Muscle tissue; assay: Biodistribution in ICR mouse muscle at 5 to 10 uCi, iv after 2 hrs; format: ADME, organism-based; conditions: in vivo; method in brief: as §1
[16] = tested on: Kidney; assay: Biodistribution in ICR mouse kidney at 5 to 10 uCi, iv after 2 hrs; format: ADME, organism-based; conditions: in vivo; method in brief: as §1
[17] = tested on: Brain; assay: Biodistribution in ICR mouse brain at 5 to 10 uCi, iv after 2 mins; format: ADME, organism-based; conditions: in vivo; method in brief: as §1
[18] = Partition coefficient, log P of the compound; format: physicochemical; conditions: octanol/water
Method in brief: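 [125I] or [18F] tracer mixed with 3 g each of 1-octanol and 0.1 M phosphate buffer pH 7.4. Vortexed 3 min at room temperature, then centrifuged 5 min. Two 0.5 g samples from each layer counted; PC is the ratio of cpm/g in octanol to cpm/g in buffer. The octanol layer was repartitioned until values were consistent.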

[19] = tested on: Spleen; assay: Biodistribution in ICR mouse spleen at 5 to 10 uCi, iv after 30 mins; format: ADME, organism-based; conditions: in vivo, 0.5 h; method in brief: as §1
[20] = tested on: Muscle tissue; assay: Biodistribution in ICR mouse muscle at 5 to 10 uCi, iv after 30 mins; format: ADME, organism-based; conditions: in vivo, 0.5 h; method in brief: as §1
[21] = tested on: Spleen; assay: Biodistribution in ICR mouse spleen at 5 to 10 uCi, iv after 2 hrs; format: ADME, organism-based; conditions: in vivo; method in brief: as §1
[22] = tested on: Zone of skin; assay: Biodistribution in ICR mouse skin at 5 to 10 uCi, iv after 1 hr; format: ADME, organism-based; conditions: in vivo; method in brief: as §1
[23] = tested on: Spleen; assay: Biodistribution in ICR mouse spleen at 5 to 10 uCi, iv after 1 hr; format: ADME, organism-based; conditions: in vivo; method in brief: as §1
[24] = tested on: Blood; assay: Biodistribution in ICR mouse blood at 5 to 10 uCi, iv after 30 mins; format: ADME, organism-based; conditions: in vivo, 0.5 h; method in brief: as §1
[25] = tested on: Zone of skin; assay: Biodistribution in ICR mouse skin at 5 to 10 uCi, iv after 2 mins; format: ADME, organism-based; conditions: in vivo; method in brief: as §1
[26] = tested on: Zone of skin; assay: Biodistribution in ICR mouse skin at 5 to 10 uCi, iv after 30 mins; format: ADME, organism-based; conditions: in vivo, 0.5 h; method in brief: as §1
[27] = tested on: Kidney; assay: Biodistribution in ICR mouse kidney at 5 to 10 uCi, iv after 30 mins; format: ADME, organism-based; conditions: in vivo, 0.5 h; method in brief: as §1
[28] = tested on: Thyroid gland; assay: Biodistribution in ICR mouse thyroid at 5 to 10 uCi, iv after 1 hr; format: ADME, organism-based; conditions: in vivo; method in brief: as §1
[29] = tested on: Muscle tissue; assay: Biodistribution in ICR mouse muscle at 5 to 10 uCi, iv after 1 hr; format: ADME, organism-based; conditions: in vivo; method in brief: as §1
[30] = tested on: Brain; assay: Biodistribution in ICR mouse brain at 5 to 10 uCi, iv after 30 mins; format: ADME, organism-based; conditions: in vivo, 0.5 h; method in brief: as §1
[31] = tested on: Brain; assay: Biodistribution in ICR mouse brain at 5 to 10 uCi, iv after 2 hrs; format: ADME, organism-based; conditions: in vivo; method in brief: as §1
[32] = tested on: Lung; assay: Biodistribution in ICR mouse lung at 5 to 10 uCi, iv after 2 hrs; format: ADME, organism-based; conditions: in vivo; method in brief: as §1
[33] = tested on: Liver; assay: Biodistribution in ICR mouse liver at 5 to 10 uCi, iv after 2 mins; format: ADME, organism-based; conditions: in vivo; method in brief: as §1
[34] = tested on: Brain; assay: Biodistribution in ICR mouse brain at 5 to 10 uCi, iv after 1 hr; format: ADME, organism-based; conditions: in vivo; method in brief: as §1
[35] = tested on: Lung; assay: Biodistribution in ICR mouse lung at 5 to 10 uCi, iv after 1 hr; format: ADME, organism-based; conditions: in vivo; method in brief: as §1
[36] = tested on: Heart; assay: Biodistribution in ICR mouse heart at 5 to 10 uCi, iv after 30 mins; format: ADME, organism-based; conditions: in vivo, 0.5 h; method in brief: as §1
[37] = tested on: Spleen; assay: Biodistribution in ICR mouse spleen at 5 to 10 uCi, iv after 2 mins; format: ADME, organism-based; conditions: in vivo; method in brief: as §1
[38] = tested on: Heart; assay: Biodistribution in ICR mouse heart at 5 to 10 uCi, iv after 2 hrs; format: ADME, organism-based; conditions: in vivo; method in brief: as §1
[39] = tested on: Thyroid gland; assay: Biodistribution in ICR mouse thyroid at 5 to 10 uCi, iv after 30 mins; format: ADME, organism-based; conditions: in vivo, 0.5 h; method in brief: as §1
[40] = tested on: Muscle tissue; assay: Biodistribution in ICR mouse muscle at 5 to 10 uCi, iv after 2 mins; format: ADME, organism-based; conditions: in vivo; method in brief: as §1
[41] = tested on: Kidney; assay: Biodistribution in ICR mouse kidney at 5 to 10 uCi, iv after 2 mins; format: ADME, organism-based; conditions: in vivo; method in brief: as §1

CN(C)c1ccc(-c2cn(-c3ccc(OCCF)cc3)nn2)cc1
Ki [1]: 5 nM

CN(C)c1ccc(-c2cn(-c3ccc(OCC[18F])cc3)nn2)cc1
Drug uptake [2]: 1.42 % ID/g | Drug uptake [3]: 2.02 % ID/g | Drug uptake [4]: 3.52 % ID/g | Drug uptake [5]: 5.54 % ID/g | Drug uptake [6]: 2.69 % ID/g | Drug uptake [7]: 4.25 % ID/g | Drug uptake [8]: 2.72 % ID/g | Drug uptake [9]: 5.68 % ID/g | Drug uptake [10]: 2.3 % ID/g | Drug uptake [11]: 2.63 % ID/g | Drug uptake [12]: 1.41 % ID/g | Drug uptake [13]: 2.44 % ID/g | Drug uptake [14]: 2.45 % ID/g | Drug uptake [15]: 1.11 % ID/g | Drug uptake [16]: 2.01 % ID/g | Drug uptake [17]: 5.92 % ID/g | logP [18]: 2.7 | Drug uptake [19]: 2.21 % ID/g | Drug uptake [20]: 1.51 % ID/g | Drug uptake [21]: 1.43 % ID/g | Drug uptake [22]: 1.72 % ID/g | Drug uptake [23]: 1.66 % ID/g | Drug uptake [24]: 2.65 % ID/g | Drug uptake [25]: 0.51 % ID/g | Drug uptake [26]: 1.82 % ID/g | Drug uptake [27]: 3.35 % ID/g | Drug uptake [28]: 3.25 % ID/g | Drug uptake [29]: 1.33 % ID/g | Drug uptake [30]: 2.53 % ID/g | Drug uptake [31]: 2.08 % ID/g | Drug uptake [32]: 1.79 % ID/g | Drug uptake [33]: 11.6 % ID/g | Drug uptake [34]: 2.34 % ID/g | Drug uptake [35]: 2.03 % ID/g | Drug uptake [36]: 2.28 % ID/g | Drug uptake [37]: 4.04 % ID/g | Drug uptake [38]: 1.83 % ID/g | Drug uptake [39]: 1.89 % ID/g | Drug uptake [40]: 0.73 % ID/g | Drug uptake [41]: 6.94 % ID/g

CNc1ccc(-c2cn(-c3ccc(I)cc3)nn2)cc1
Ki [1]: 4 nM

CN(C)c1ccc(-c2cn(-c3ccc(OCCO)cc3)nn2)cc1
Ki [1]: 10 nM
